HCT116 PTEN-null = PTEN-deleted cell growth suppression | viability, % at 10 µM | AID 827 | HCT116 PTEN-null viability, CellTiter-Glo, 60 h; stronger effect = lower value | 1.2% of 140,000 active;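 active = viability at or below a set limit, 4 SD under the median of all tested compounds, cut at about 3.7% in these data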;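 note: PTEN knockout HCT116 line with beta catenin targeted HCT116 as companion control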
Yeast growth inh = reduces growth of yeast BB579 in restrictive medium; S. cerevisiae BB579 growth, OD615, 48 h; inhibition, % at 10 µM; 0.51% of 140,000 active;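 active = inhibition above a set limit, 3 SD over the mean compound inhibition, cut at about 44% in these data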
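System: DeaD yeast strain BB579; buffer or medium: CSMM-D dextrose restrictive medium; technique: OD at 615 nm; schedule: 4 h cell preincubation, 48 h compound exposure, 30 °C humidified; doses: single 10 µM dose; controls: amphotericin B 10 µg/mL, positive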
sdo1 growth = sdo1-depleted yeast growth rescue; 0.21% of 140,000 active; S. cerevisiae sdo1-depleted JHY4D growth rescue, OD600 30 h; stronger effect = higher value; pdr5 snq2 efflux-pump mutant strain; z-score at 10 µM;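 active = z-score above 3 at both the 24 hr and the 30 hr optical density reads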;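 note: z-score against mean and SD of all compound wells on the same plate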
bCat KO growth = beta-catenin-lacking colon tumor cell growth suppression | HCT116 beta-catenin knockout viability, CellTiter-Glo, 60 h; stronger effect = lower value | viability, % at 10 µM | 1.5% of 140,000 active;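 active = viability at or under a set limit, the compound median less 4 SD, cut at about 6% in these data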;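 note: 0% = Hyamine 1622 control at 20 µM and 100% = untreated cell control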
Yeast life ext = extends the lifespan of yeast | 0.68% of 130,000 active | S. cerevisiae growth with nicotinamide, OD615; deaD strain in restrictive glucose medium | AID 775 | inhibition of the nicotinamide effect, % at 10 µM;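 active = inhibition above a set limit, placed 3 SD over the median of all compounds, cut at about 26% in these data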;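 note: 0% = nicotinamide-treated wells and 100% = cells grown without nicotinamide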
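assay system = DeaD-strain S. cerevisiae | measured by = absorbance at 615 nm | probe or stimulus = nicotinamide 1.5 mM | buffer or medium = CSMM-D glucose medium, restrictive | times = 48 h at 30 °C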
The depositor's hits bear a star; / = not tested or not shown. Only some compounds are listed: those with a hit (about 2.8% of all), similar ones and a draw of the others.

SMILES	HCT116 PTEN-null	Yeast growth inh	sdo1 growth	bCat KO growth	Yeast life ext
O=C(O)c1ccc(N(c2ccccc2)c2ccccc2)cc1	89	44*	-1.2	100	/
O=C(/C=C/c1ccco1)NC(=S)Nc1cc(-c2nc3ccccc3s2)ccc1Cl	1.6*	-29	0.15	2.6*	-1
CCC(C)NCCOCCSc1ccc(Cl)cc1 (stereo not drawn)	68	-28	-0.22	55	-1
Cc1c(CCOC(=O)C23CC4CC(CC(C)(C4)C2)C3)sc[n+]1Cc1ccccc1	5	5	-0.85	2.9*	-9
COc1ccc(COCC(O)CN2CCC(CN3C(=O)c4cccc5cccc(c45)C3=O)CC2)cc1OC (stereo not drawn)	39	-41	0.52	37	4
Cc1ccc2c(c1)C(=NC1CCCCC1)c1cc3ccccc3nc1-2	51	60*	-1.8	55	-9
CCOc1ccc(OCCOc2ncnc3ccccc23)cc1	70	-50	0.44	72	-27
O=C(/C=C/N1CCOCC1)c1ccc(-c2ccccc2)cc1	66	99*	0	82	-32
O=C(CC(Nc1ccc(F)cc1)C(=O)O)c1ccccc1 (stereo not drawn)	85	-19	0.42	78	-5
CC1=C(CC(=O)c2ccc(Cl)cc2)C(=O)c2ccccc2C1=O	1.9*	-22	-0.75	3.7*	-3
Cc1ccc2c(c1)CCCN2C(=O)c1ccoc1C	86	-17	-0.84	87	-20
N#C/C(=N\Nc1cc(Cl)cc(Cl)c1)c1nnc2n1CCCCC2	66	-11	-0.89	77	-5
Cc1ccc(NC(=O)ON=C2CCCC2)cc1	84	95*	-2	91	-13
CC(C)(C)NC(=O)NC(=O)COC(=O)c1ccc(OC(F)(F)F)cc1	101	-23	-0.35	100	5
O=C(Nc1ccc(F)cc1)C(Sc1nc2ccccc2[nH]1)c1ccccc1 (stereo not drawn)	2.6*	-20	-1.3	2.7*	6
Nc1[nH]c(=O)ncc1F	99	74*	-2.7	91	2
CC(C)NS(=O)(=O)c1ccc(OCC(=O)Nc2ccccc2F)cc1	94	-32	0.4	104	-1
COc1ccc(/C=C/C(=O)c2c(O)cc(C)oc2=O)c(OC)c1	70	-54	-0.53	67	-8
CC(C)C(=O)NC(c1ccco1)c1ccc2cccnc2c1O (stereo not drawn)	2.0*	-29	1.1	3.5*	-21
Cc1[nH]c2ccccc2c1/C=N/NC(=O)C1CC1(c1ccccc1)c1ccccc1 (stereo not drawn)	3.4*	-26	-0.49	2.7*	-2
COc1ccc(-n2nnnc2S(=O)(=O)CC(=O)N2CCCCC2)cc1	1.3*	-20	-0.95	1.7*	8
CN1C/C(=C/c2cccnc2)C(=O)/C(=C/c2cccnc2)C1	2.1*	-14	-2.1	2.1*	51*
O=C1c2ccccc2-c2nc3ccccc3nc21	89	85*	-1.8	87	-15
COc1ccc(NC(=O)c2cc(S(=O)(=O)N3CCS(=O)(=O)CC3)ccc2Cl)cc1	92	-44	0.65	87	-13
O=S(=O)(CCSc1nc2ccccc2s1)c1nc2ccccc2s1	3.3*	-34	-1.7	3.9*	-2
SMILES	HCT116 PTEN-null	Yeast growth inh	sdo1 growth	bCat KO growth	Yeast life ext
CCN(CC)S(=O)(=O)c1ccc(C(=O)Nc2cccc(C)c2)cc1	94	-23	-0.17	101	-6
O=C(CSc1nnc(Cc2cccs2)n1-c1ccc(Cl)cc1)NCc1ccc2c(c1)OCO2	98	-13	-0.57	91	-5
Cc1cc(-c2nnc3n2N=C(c2ccc(-c4ccccc4)cc2)CS3)n[nH]1	3.1*	-29	-1.7	19	-21
O=C(Nc1c(Cl)cccc1Cl)c1cc(=O)n(Cc2ccccc2)c(=O)[nH]1	98	-43	1.1	88	-15
Cc1ccc(NC(=O)CSc2nc3ccccc3c(=O)n2CCCN2CCCCC2)cc1C	2.1*	-30	-0.05	1.9*	-25
Cc1ccc(C(Sc2ccccc2)C(Cn2cncn2)C(=O)c2ccccc2)cc1 (stereo not drawn)	9	-31	-1.7	9	5
O=S(=O)(Nc1ccc(-c2csc(-c3ccccc3)n2)cc1)c1ccc(F)cc1	85	69*	-2.5	85	-23
COc1ccccc1CCNC(=O)c1cnn2c(C(F)F)cc(C)nc12	104	-25	-0.59	98	-8
Cc1ccc(N2C(=N)/C(=C3/Nc4ccccc4S3)C(c3ccccc3)C2=O)cc1 (stereo not drawn)	1.8*	-30	-2	2.8*	4

Assay outcomes (PubChem BioAssay)
